Source: ChEMBL document CHEMBL2417457, “Octahydropyrrolo[3,4-c]pyrrole negative allosteric modulators of mGlu1” (Bioorg Med Chem Lett, 2013)
Calls of active or inactive are those of the source. The rule behind the calls is not given here.

Assays:
Plasma = test: Fraction unbound in rat plasma; type: ADME, cell-free
Outline: (§1)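 Unbound fraction was determined by equilibrium dialysis against rat plasma or rat brain homogenate.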

[1] = target: T1, Metabotropic glutamate receptor 1 (Homo sapiens, UniProt Q13255); test: Negative allosteric modulation of human mGlu1 receptor expressed in HEK293A TREx cells assessed as calcium flux at 30 uM after 45 mins relative to glutamate; type: functional, cell-based; details: HEK293-A
Outline: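 Tetracycline-induced HEK293A TREx cells expressing human mGlu1 were loaded with Fluo-4 for Ca2+ flux. Test compound was given at 30 μM. Response amplitude is expressed as a percentage of the maximal response to 100 μM glutamate, averaged over n ≥ 3.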
Target sequence in this assay (Q13255 19-1194 limits assumed): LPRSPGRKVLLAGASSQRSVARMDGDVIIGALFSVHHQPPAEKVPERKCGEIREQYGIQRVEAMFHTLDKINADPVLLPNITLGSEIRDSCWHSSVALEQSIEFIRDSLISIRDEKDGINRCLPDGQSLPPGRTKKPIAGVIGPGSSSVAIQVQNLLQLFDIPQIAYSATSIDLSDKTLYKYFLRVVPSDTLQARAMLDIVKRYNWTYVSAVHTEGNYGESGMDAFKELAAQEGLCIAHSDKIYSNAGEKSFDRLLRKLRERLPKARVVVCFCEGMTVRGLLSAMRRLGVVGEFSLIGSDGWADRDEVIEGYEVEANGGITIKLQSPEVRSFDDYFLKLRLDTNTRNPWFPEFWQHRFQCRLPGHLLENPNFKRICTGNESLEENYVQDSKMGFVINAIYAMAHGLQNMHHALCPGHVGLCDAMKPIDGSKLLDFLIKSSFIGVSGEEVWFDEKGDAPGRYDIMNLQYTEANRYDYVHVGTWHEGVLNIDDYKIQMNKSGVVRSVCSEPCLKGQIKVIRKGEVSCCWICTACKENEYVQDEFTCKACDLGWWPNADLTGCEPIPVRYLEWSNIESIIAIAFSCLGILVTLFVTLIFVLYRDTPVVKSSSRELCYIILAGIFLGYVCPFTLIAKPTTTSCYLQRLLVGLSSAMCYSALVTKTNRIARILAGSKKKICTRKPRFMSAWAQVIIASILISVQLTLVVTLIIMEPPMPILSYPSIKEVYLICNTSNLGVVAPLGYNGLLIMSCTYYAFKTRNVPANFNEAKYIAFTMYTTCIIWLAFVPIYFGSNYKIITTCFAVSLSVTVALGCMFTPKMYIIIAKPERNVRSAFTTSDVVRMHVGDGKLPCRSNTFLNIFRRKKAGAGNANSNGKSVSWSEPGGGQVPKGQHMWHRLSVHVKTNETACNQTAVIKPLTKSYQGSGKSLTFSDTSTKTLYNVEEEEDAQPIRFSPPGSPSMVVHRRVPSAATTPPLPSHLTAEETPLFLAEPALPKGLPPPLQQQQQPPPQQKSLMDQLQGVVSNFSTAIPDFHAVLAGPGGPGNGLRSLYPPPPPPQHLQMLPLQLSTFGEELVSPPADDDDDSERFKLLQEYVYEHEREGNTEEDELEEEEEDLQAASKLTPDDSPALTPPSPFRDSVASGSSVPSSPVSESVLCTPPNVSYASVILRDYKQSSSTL

[2] = target: T1, Metabotropic glutamate receptor 1; test: Negative allosteric modulation of human mGlu1 receptor expressed in HEK293A TREx cells assessed as calcium flux after 45 mins; type: functional, cell-based, HEK293-A
Outline: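 HEK293A TREx cells stably expressing human mGlu1 were induced overnight with 50 ng/mL tetracycline at 37 °C. Ten-point 1:3 compound series were added for 2.3 min, then an EC20 of glutamate, then an EC80 of glutamate 1.9 min later. Ca2+ flux was read for 1.7 min. Values are the average of n ≥ 3.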
Target sequence in this assay (Q13255 whole entry): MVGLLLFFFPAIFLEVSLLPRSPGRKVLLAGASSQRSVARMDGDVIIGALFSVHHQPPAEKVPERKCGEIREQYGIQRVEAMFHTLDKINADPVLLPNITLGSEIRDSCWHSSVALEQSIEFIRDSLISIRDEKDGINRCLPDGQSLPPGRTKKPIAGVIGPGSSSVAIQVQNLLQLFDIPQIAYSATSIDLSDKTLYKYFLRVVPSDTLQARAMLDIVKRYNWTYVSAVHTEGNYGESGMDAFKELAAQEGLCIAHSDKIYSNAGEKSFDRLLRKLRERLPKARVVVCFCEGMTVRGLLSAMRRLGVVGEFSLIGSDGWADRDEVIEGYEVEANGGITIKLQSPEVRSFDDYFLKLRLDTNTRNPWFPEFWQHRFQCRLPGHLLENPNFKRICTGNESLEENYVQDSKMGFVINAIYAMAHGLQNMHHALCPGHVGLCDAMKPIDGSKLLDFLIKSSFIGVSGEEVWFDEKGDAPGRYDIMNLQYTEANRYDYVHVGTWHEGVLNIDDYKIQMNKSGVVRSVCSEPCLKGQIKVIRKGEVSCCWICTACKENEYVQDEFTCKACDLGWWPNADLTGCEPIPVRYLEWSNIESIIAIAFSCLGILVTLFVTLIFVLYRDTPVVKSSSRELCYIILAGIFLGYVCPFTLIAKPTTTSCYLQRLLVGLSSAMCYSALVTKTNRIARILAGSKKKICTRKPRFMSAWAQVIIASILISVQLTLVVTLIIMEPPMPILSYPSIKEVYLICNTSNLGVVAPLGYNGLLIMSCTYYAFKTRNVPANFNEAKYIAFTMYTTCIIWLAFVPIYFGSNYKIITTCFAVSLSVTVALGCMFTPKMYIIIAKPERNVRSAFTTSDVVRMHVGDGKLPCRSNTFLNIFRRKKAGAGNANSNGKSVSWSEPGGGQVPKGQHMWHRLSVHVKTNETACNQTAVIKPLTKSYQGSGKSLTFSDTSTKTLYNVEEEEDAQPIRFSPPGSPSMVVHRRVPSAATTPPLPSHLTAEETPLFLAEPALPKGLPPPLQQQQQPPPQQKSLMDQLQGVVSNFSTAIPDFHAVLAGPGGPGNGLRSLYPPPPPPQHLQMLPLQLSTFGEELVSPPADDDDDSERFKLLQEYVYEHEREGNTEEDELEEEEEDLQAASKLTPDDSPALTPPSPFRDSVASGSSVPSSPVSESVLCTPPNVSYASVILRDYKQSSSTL

[3] = target: T1, Metabotropic glutamate receptor 1; test: Negative allosteric modulation of human mGlu1 receptor up to 30 uM
Target sequence in this assay (Q13255 whole entry, looked up): as the sequence (Q13255 whole entry) above

Cytochrome P450 2D6 = Cytochrome P450 2D6 (Homo sapiens, UniProt P10635); test: Inhibition of CYP2D6 in human liver microsomes in presence of NADPH; type: ADME, Microsome
Chain of Cytochrome P450 2D6 (P10635 whole entry): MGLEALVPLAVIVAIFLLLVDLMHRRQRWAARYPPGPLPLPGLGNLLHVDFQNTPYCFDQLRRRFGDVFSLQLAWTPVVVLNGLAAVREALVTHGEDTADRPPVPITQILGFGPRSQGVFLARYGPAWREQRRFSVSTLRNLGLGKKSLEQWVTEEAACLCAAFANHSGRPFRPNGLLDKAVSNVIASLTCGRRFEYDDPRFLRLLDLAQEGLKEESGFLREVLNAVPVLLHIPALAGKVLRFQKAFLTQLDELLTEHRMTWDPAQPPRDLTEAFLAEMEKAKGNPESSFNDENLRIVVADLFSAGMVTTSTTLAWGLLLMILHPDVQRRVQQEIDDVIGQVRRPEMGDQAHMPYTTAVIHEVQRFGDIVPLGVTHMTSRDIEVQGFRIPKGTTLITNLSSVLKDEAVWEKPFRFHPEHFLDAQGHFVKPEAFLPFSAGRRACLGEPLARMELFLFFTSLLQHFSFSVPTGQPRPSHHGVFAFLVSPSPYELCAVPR

Cytochrome P450 1A2 = target: T2, Cytochrome P450 1A2 (Homo sapiens, UniProt P05177); test: Inhibition of CYP1A2 in human liver microsomes in presence of NADPH; type: ADME, Microsome
T2 sequence (P05177 whole entry): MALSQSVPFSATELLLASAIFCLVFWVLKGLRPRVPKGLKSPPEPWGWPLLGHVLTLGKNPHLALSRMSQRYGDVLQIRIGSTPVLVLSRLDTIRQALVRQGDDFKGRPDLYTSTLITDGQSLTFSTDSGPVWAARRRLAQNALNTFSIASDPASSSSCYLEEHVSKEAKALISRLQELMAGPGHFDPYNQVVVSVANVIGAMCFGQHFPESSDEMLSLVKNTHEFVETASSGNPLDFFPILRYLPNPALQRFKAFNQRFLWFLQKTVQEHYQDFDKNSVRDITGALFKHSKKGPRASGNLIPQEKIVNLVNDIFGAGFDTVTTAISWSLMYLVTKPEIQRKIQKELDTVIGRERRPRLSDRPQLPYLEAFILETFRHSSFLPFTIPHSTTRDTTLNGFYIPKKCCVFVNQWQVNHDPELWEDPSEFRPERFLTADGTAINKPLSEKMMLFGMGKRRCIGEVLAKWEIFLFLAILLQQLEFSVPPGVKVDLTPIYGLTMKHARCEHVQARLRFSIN

Cytochrome P450 3A4 = Cytochrome P450 3A4 (Homo sapiens, UniProt P08684); test: Inhibition of CYP3A4 in human liver microsomes in presence of NADPH; type: ADME, Microsome
Chain of Cytochrome P450 3A4 (P08684 whole entry): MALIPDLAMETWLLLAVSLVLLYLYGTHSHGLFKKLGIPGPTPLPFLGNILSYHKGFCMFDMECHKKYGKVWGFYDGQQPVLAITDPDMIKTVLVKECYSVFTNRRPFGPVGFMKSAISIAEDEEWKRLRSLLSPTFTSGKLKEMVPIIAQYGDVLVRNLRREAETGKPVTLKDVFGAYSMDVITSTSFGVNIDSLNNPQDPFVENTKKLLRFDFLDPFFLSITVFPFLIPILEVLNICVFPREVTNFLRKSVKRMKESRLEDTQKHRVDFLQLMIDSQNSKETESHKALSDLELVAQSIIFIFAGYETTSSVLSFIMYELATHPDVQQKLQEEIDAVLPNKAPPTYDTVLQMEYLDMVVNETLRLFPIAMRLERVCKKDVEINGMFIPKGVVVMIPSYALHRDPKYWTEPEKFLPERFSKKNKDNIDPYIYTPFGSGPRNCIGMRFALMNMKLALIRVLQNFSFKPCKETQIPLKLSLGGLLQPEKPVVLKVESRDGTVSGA

Cytochrome P450 2C9 = Cytochrome P450 2C9 (Homo sapiens, UniProt P11712); test: Inhibition of CYP2C9 in human liver microsomes in presence of NADPH; type: ADME, Microsome
Chain of Cytochrome P450 2C9 (P11712 whole entry): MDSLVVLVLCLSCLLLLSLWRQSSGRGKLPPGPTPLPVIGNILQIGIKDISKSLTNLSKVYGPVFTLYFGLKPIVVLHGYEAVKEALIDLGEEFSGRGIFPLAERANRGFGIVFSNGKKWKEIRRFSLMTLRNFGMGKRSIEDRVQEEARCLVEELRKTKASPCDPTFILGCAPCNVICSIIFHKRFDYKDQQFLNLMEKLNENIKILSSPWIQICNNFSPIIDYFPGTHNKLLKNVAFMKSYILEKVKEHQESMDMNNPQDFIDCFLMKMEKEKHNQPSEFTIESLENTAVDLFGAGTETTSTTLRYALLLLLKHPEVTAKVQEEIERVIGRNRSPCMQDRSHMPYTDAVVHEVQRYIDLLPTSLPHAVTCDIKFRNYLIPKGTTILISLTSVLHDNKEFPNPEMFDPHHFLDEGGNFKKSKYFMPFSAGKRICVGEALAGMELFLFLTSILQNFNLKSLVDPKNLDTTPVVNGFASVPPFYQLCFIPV

Brain = test: Fraction unbound in rat brain; type: ADME, tissue-based; outline: as §1
[4] = target: Metabotropic glutamate receptor 8 (Homo sapiens) (UniProt O00222); test: Negative allosteric modulation of mGlu8 receptor (unknown origin) by cell based assay
Outline: (§2)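 Selectivity against other mGlu subtypes was tested in cell-based functional assays with compound at 10 μM.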

[5] = target: Metabotropic glutamate receptor 6 (Homo sapiens) (UniProt O15303); test: Negative allosteric modulation of mGlu6 receptor (unknown origin) by cell based assay; outline: as §2
[6] = target: Metabotropic glutamate receptor 5 (Rattus norvegicus, UniProt P31424); test: Negative allosteric modulation of mGlu5 receptor (unknown origin) by cell based assay
[7] = target: Metabotropic glutamate receptor 4 (Homo sapiens) (UniProt Q14833); test: Negative allosteric modulation of mGlu4 receptor (unknown origin) by cell based assay; outline: as §2
Chain of Metabotropic glutamate receptor 4 (Homo sapiens) (Q14833 whole entry): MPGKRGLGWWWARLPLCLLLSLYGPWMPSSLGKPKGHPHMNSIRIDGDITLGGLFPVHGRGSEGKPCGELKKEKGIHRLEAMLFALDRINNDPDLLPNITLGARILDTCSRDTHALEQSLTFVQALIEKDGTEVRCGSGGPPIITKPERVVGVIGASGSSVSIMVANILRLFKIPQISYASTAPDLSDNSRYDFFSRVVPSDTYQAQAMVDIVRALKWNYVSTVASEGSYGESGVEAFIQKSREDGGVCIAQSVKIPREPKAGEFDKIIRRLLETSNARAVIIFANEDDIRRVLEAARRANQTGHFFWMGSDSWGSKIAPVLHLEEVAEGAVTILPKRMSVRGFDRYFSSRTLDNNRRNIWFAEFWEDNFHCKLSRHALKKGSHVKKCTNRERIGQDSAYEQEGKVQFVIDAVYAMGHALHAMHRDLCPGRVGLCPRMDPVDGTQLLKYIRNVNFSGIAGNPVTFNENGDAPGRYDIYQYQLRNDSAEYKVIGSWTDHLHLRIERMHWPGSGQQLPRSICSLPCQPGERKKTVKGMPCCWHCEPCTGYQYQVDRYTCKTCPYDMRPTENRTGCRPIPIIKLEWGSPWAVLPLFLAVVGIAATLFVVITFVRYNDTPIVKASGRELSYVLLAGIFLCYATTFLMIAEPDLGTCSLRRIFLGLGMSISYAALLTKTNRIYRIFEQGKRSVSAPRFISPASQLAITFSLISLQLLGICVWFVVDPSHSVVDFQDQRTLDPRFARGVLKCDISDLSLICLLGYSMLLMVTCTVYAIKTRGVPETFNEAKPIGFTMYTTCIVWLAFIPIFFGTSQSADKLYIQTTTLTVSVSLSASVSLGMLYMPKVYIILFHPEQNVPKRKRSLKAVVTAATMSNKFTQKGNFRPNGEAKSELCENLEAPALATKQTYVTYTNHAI

[8] = target: Metabotropic glutamate receptor 3 (Homo sapiens) (UniProt Q14832); test: Negative allosteric modulation of mGlu3 receptor (unknown origin) by cell based assay; outline: as §2
[9] = target: Metabotropic glutamate receptor 2 (Homo sapiens) (UniProt Q14416); test: Negative allosteric modulation of mGlu2 receptor (unknown origin) by cell based assay; outline: as §2
Rattus norvegicus = species: Rattus norvegicus; test: Binding affinity to rat sodium channel site 2 by radioligand binding assay; details: concentration not given here
Outline: (§3)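 Compound was screened at 10 μM in a commercial radioligand binding panel of 68 GPCRs, ion channels, kinases and transporters.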

[10] = target: Sigma non-opioid intracellular receptor 1 (Homo sapiens) (UniProt Q99720); test: Binding affinity to human sigma1 receptor by radioligand binding assay; details: concentration not given here; outline: as §3
Chain of Sigma non-opioid intracellular receptor 1 (Homo sapiens) (Q99720 whole entry): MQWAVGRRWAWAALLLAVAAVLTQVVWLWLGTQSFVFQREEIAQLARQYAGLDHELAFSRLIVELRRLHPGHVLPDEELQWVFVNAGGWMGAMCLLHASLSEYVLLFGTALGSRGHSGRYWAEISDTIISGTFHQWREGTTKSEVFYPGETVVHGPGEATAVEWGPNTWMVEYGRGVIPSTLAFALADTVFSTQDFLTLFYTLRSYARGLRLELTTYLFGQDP

[11] = target: T3, 5-hydroxytryptamine receptor 3A (Homo sapiens) (UniProt P46098); test: Binding affinity to human 5HT3 receptor by radioligand binding assay; details: concentration not given here; outline: as §3
T3 sequence (whole entry): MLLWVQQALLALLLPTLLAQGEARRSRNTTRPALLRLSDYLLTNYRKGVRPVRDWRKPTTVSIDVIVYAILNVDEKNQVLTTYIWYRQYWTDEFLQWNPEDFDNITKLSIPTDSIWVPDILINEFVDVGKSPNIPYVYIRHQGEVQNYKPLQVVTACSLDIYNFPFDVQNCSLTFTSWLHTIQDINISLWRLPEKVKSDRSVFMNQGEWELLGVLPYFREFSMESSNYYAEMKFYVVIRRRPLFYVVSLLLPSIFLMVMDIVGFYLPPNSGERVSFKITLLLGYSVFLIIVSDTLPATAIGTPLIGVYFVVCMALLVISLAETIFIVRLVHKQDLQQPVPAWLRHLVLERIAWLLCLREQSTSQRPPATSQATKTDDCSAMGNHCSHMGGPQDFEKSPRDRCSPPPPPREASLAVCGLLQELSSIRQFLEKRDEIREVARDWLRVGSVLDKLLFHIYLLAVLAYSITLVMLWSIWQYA

[12] = target: Kappa-type opioid receptor (Homo sapiens) (UniProt P41145); test: Binding affinity to human kappa opioid receptor by radioligand binding assay; details: concentration not given here; outline: as §3
[13] = target: Metabotropic glutamate receptor 5 (Rattus norvegicus) (UniProt P31424); test: Negative allosteric modulation of rat mGlu5 receptor at 30 uM relative to glutamate

SMILES | %max [1] [%] | IC50 [2] [µM] | other results
O=C(N1C[C@@H]2CN(c3cnccn3)C[C@@H]2C1)C12CC3CC(CC(C3)C1)C2 | -1.1 | 0.669 | Fu (Plasma): 10.3%
O=C(N1C[C@@H]2CN(c3nccs3)C[C@@H]2C1)C12CC3CC(CC(C3)C1)C2 | 56.6 | > 10 | –
O=C(N1C[C@@H]2CN(c3ncccn3)C[C@@H]2C1)C12CC3CC(CC(C3)C1)C2 | 10.3 | > 10 | –
CC(C)(C)CC(=O)N1C[C@@H]2CN(c3ccccn3)C[C@@H]2C1 | – | > 30 | Activity [3]: inactive
O=C(CC1CCCCC1)N1C[C@@H]2CN(c3ccccn3)C[C@@H]2C1 | 47.6 | > 10 | –
O=C(N1C[C@@H]2CN(c3ccc(F)cn3)C[C@@H]2C1)C12CC3CC(CC(C3)C1)C2 | 2.2 | 0.478 | Fu (Plasma): 1.5%
O=C(N1CCCCCCC1)N1C[C@@H]2CN(c3ccccn3)C[C@@H]2C1 | 23.2 | > 10 | –
CC(C)(C)[C@H]1CC[C@H](C(=O)N2C[C@H]3CN(c4ccccn4)C[C@H]3C2)CC1 | 29.2 | > 10 | –
C[C@@H]1CN(c2cccnc2C#N)CCN1C(=O)C12CC3CC(CC(C3)C1)C2 | – | – | IC50 (Cytochrome P450 2D6): 12.4 µM; IC50 (Cytochrome P450 1A2): > 30 µM; IC50 (Cytochrome P450 3A4): 7 µM; IC50 (Cytochrome P450 2C9): > 30 µM
C[C@H]1CC[C@H](C(=O)N2C[C@H]3CN(c4ccccn4)C[C@H]3C2)CC1 | 37.9 | > 10 | –
N#Cc1ccncc1N1C[C@H]2CN(C(=O)C34CC5CC(CC(C5)C3)C4)C[C@H]2C1 | 0.1 | 0.833 | –
O=C(N1CCC2(CCCC2)CC1)N1C[C@@H]2CN(c3ccccn3)C[C@@H]2C1 | 0.7 | 0.769 | –
N#Cc1ncccc1N1C[C@H]2CN(C(=O)C34CC5CC(CC(C5)C3)C4)C[C@H]2C1 | 1.3 | 0.553 | Fu (Plasma): 4.5%
CC(C)(C)C(=O)N1C[C@@H]2CN(c3ccccn3)C[C@@H]2C1 | – | > 30 | –
O=C(N1CC2CCC(C2)C1)N1C[C@@H]2CN(c3ccccn3)C[C@@H]2C1 | -5.8 | – | –
N#Cc1ccccc1N1C[C@H]2CN(C(=O)C34CC5CC(CC(C5)C3)C4)C[C@H]2C1 | 6.9 | 0.185 | Fu (Plasma): 1.4%

Continued, in another order:

%max [1] [%] | IC50 [2] [µM] | SMILES | other results
25.5 | > 10 | O=C(N1C[C@@H]2CN(c3ccncn3)C[C@@H]2C1)C12CC3CC(CC(C3)C1)C2 | –
-0.1 | 0.297 | O=C(N1C[C@@H]2CN(c3ccccn3)C[C@@H]2C1)N1CCC2(CCCC2)C1 | IC50 (Cytochrome P450 2D6): > 30 µM; IC50 (Cytochrome P450 1A2): > 30 µM; IC50 (Cytochrome P450 3A4): > 30 µM; IC50 (Cytochrome P450 2C9): > 30 µM; Fu (Plasma): 9%; Fu (Brain): 5.1%; Activity [4]: Active; Activity [5]: Active; IC50 [6]: > 10 µM; Activity [7]: inactive; Activity [8]: inactive; Activity [9]: inactive
36.8 | > 10 | N#Cc1cnccc1N1C[C@H]2CN(C(=O)C34CC5CC(CC(C5)C3)C4)C[C@H]2C1 | –
2.2 | 0.085 | O=C(N1C[C@@H]2CN(c3ccccn3)C[C@@H]2C1)C12CC3CC(CC(C3)C1)C2 | IC50 (Cytochrome P450 2D6): 24.3 µM; IC50 (Cytochrome P450 1A2): > 30 µM; IC50 (Cytochrome P450 3A4): 6.2 µM; IC50 (Cytochrome P450 2C9): > 30 µM; Fu (Plasma): 2.9%; Fu (Brain): 2.3%; inhibition (Rattus norvegicus): 52%; inhibition [10]: 95%; inhibition [11]: 90%; inhibition [12]: 60%; IC50 [6]: 3.36 µM; Activity [7]: inactive; Activity [8]: inactive; Activity [9]: inactive; %max [13]: 1.1%
12.2 | – | N#Cc1cccnc1N1C[C@H]2CN(C(=O)C34CC5CC(CC(C5)C3)C4)C[C@H]2C1 | –
9.3 | 5.14 | CC1(C(=O)N2C[C@@H]3CN(c4ccccn4)C[C@@H]3C2)CCCCC1 | –
2.3 | 0.093 | O=C(N1C[C@@H]2CN(c3cccc(F)n3)C[C@@H]2C1)C12CC3CC(CC(C3)C1)C2 | Fu (Plasma): 1.2%
36.5 | > 10 | O=C(C1CCCCCC1)N1C[C@@H]2CN(c3ccccn3)C[C@@H]2C1 | –
0 | – | O=C(CC12CC3CC(CC(C3)C1)C2)N1C[C@@H]2CN(c3ccccn3)C[C@@H]2C1 | –
-1.5 | 1.91 | O=C(N1CC2CCCC(C2)C1)N1C[C@@H]2CN(c3ccccn3)C[C@@H]2C1 | –
57.7 | > 10 | O=C(C1CCCCC1)N1C[C@@H]2CN(c3ccccn3)C[C@@H]2C1 | –
58.7 | > 10 | O=C(N1C[C@@H]2CN(c3ccccn3)C[C@@H]2C1)C12C3C4C5C3C1C5C42 (stereo partly drawn) | –
1.5 | 0.364 | O=C(N1CCC2(CCCCC2)CC1)N1C[C@@H]2CN(c3ccccn3)C[C@@H]2C1 | Fu (Plasma): 1.5%
-7.5 | 11.9 | CC1(C)[C@@H]2CN(C(=O)N3C[C@@H]4CN(c5ccccn5)C[C@@H]4C3)C[C@@H]21 | –
2.1 | 1 | O=C(N1C[C@@H]2CN(c3ncccc3F)C[C@@H]2C1)C12CC3CC(CC(C3)C1)C2 | –
